In data set [1] the test system is T47D. Briefly: Inhibition of colony formation in human T47D cells at 10 uM incubated for 2 weeks in presence of JMJD6 inhibitor by crystal violet staining based assay. It counts as functional, cell-based. The method in brief:
(§1)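 Cells are seeded at 1 × 10^3/well and treated with peptide (10 μM) for 2 weeks, alone or with JQ1 5 μM, iJMJD6 10 μM, ICI 2.5 μM, or tamoxifen 3 μM (tamoxifen-resistant lines). Colonies are stained with crystal violet, dissolved in 10% acetic acid, and read at 590 nm. Three biological repeats.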

Data set [2] deals with MDA-MB-231. Briefly: Inhibition of colony formation in human MDA-MB-231 cells at 10 uM incubated for 2 weeks by crystal violet staining based assay. It counts as functional, cell-based. The method in brief: as §1
A short description of data set [3]: Toxicity in BALB/c mouse xenografted with human MCF7 cells assessed as change in lung morphology at 12.5 mg/kg, ip administered every 2 days in presence of 50 mg/kg JQ1. The data set is classed as organism-based. The following applies: in vivo, 48 h.
Data set [4] has as its system Mus musculus. As to the kind of experiment: Downregulation of BRD4 mRNA expression in BALB/c mouse tumor xenografted with human MDA-MB-231 cells at 25 mg/kg, ip administered every 2 days by RT-qPCR analysis. It counts as functional, organism-based.
Data set [5] in a line: Toxicity in BALB/c mouse xenografted with human MCF7 cells assessed as change in lung weight at 12.5 mg/kg, ip administered every 2 days in presence of 50 mg/kg JQ1. The data set is classed as organism-based. The following applies: in vivo, 48 h.
The test system of data set [6] is MDA-MB-231. As to the kind of experiment: Antiproliferative activity against human MDA-MB-231 cells at 10 uM incubated for 1 week in presence of 5 uM JQ1 by CellTiter 96 Aqueous One Solution based assay. It counts as functional, cell-based. The following applies: time 1.0 weeks. The method in brief:
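Cells seeded at 2 × 10^3/well and treated with peptide (10 μM) alone or combined with JQ1 (5 μM), iJMJD6 (10 μM) or ICI (2.5 μM), as the line states. Viability read by MTS reagent, 1 h at 37 °C, A490. Three biological repeats.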

The nature of data set [7]: Toxicity in BALB/c mouse xenografted with human MCF7 cells assessed as change in heart morphology at 12.5 mg/kg, ip administered every 2 days in presence of 50 mg/kg JQ1. It counts as organism-based. The following applies: in vivo, 48 h.
A short description of data set [8]: Downregulation of CCND1 protein expression in BALB/c mouse tumor xenografted with human MCF7 cells assessed as fold change in remaining CCND1 level at 25 mg/kg, ip administered every 2 days by immunoblotting analysis. The data set is classed as functional. A digest of the protocol: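 Tumours taken from xenograft mice dosed with peptide at 25 mg/kg ip every 2 days. […] Three repeats.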

Data set [9] has as its system T47D. As to the kind of experiment: Inhibition of cell migration in human T47D cells at 10 uM incubated for 24 hrs in presence of fulvestrant by inverted microscopic analysis. The data set is classed as functional, cell-based. A digest of the protocol: (§2)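 Cells are seeded at 5 × 10^5/well and scratched at 80–90% confluence. They are kept in serum-free medium with peptide (10 μM); partner agents are JQ1 5 μM, iJMJD6 10 μM, or ICI 2.5 μM. Wound area is imaged by inverted microscope at 0 and 12 or 24 h. Wound closure % = (A0−A1)/A0 × 100. Three biological repeats.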

Data set [10] in a line: Toxicity in BALB/c mouse xenografted with human MDA-MB-231 cells assessed as change in kidney weight at 12.5 mg/kg, ip administered every 2 days in presence of 50 mg/kg JQ1. The following applies: in vivo, 48 h. It counts as organism-based. The method in brief: (§3)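 Female BALB/c nude mice (4–6 weeks) carried sc MDA-MB-231 xenografts (5 × 10^6 cells) and were randomized at about 50 mm3. Peptide (12.5 mg/kg ip in saline) and JQ1 (50 mg/kg ip, DMSO/10% HPBCD 1:10) were given every 2 days, alone or combined. Body weight was recorded, and heart, liver, spleen, lung and kidney morphology and weight were assessed.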

Data set [11] in a line: Downregulation of […] protein expression in human MCF7 cells assessed as fold change in remaining c-Myc level at 10 uM incubated for 24 hrs by immunoblotting analysis (reference value: 1). The data set is classed as functional. A digest of the protocol: (§4)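 Cells treated with peptide (10 μM) for 24 h. Lysates in Tris/NaCl/EDTA/1% Triton X-100, run on 10% SDS-PAGE and immunoblotted with ECL detection. β-actin as loading control. Three repeats, quantified against untreated cells.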

Data set [12] can be described thus: Toxicity in BALB/c mouse xenografted with human […] assessed as body weight loss at 25 mg/kg, ip administered every 2 days. It counts as organism-based. The following applies: in vivo, 48 h. The method in brief: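 Female BALB/c nude mice (4–6 weeks) received 5 × 10^6 MCF7 cells sc in PBS, with estrogen (E2, 10–2 M) brushed on the neck every 2 days. Mice were randomized at about 50 mm3 tumor volume. Peptide in normal saline was given ip at 25 mg/kg every 2 days. Body weight was monitored.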

Data set [13] deals with MDA-MB-231. As to the kind of experiment: Downregulation of c-Myc gene expression in human MDA-MB-231 cells at 10 uM incubated for 6 hrs by RT-qPCR analysis. It counts as functional, cell-based. The method in brief: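 Cells treated with peptide (10 μM) for 6 h; c-Myc, N-myc and CCND1 mRNA measured by RT-qPCR. Three biological repeats.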
For data set [14], the system named is Mus musculus. As to the kind of experiment: Downregulation of JMJD6 mRNA expression in BALB/c mouse tumor xenografted with human MDA-MB-231 cells at 25 mg/kg, ip administered every 2 days by RT-qPCR analysis. The data set is classed as functional, organism-based.
Data set [15] has as its system MDA-MB-231. Briefly: Inhibition of cell migration in human MDA-MB-231 cells at 10 uM incubated for 12 hrs by inverted microscopic assay. The data set is classed as functional, cell-based. A digest of the protocol: as §2
In data set [16] the test system is Mus musculus. As to the kind of experiment: Downregulation of CCND1 mRNA expression in BALB/c mouse tumor xenografted with human MCF7 cells at 25 mg/kg, ip administered every 2 days by RT-qPCR analysis. It counts as functional, organism-based.
Data set [17] relates to MCF7. Briefly: Inhibition of cell migration in human MCF7 cells at 10 uM incubated for 24 hrs in presence of fulvestrant by inverted microscopic analysis. It counts as functional, cell-based. The method in brief: as §2
Data set [18] in a line: Downregulation of BRD4 protein expression in human MDA-MB-231 cells assessed as fold change in remaining BRD4 level at 10 uM incubated for 24 hrs by immunoblotting analysis (reference value: 1). It counts as functional. A digest of the protocol:
as §4

A short description of data set [19]: Toxicity in BALB/c mouse xenografted with human MDA-MB-231 cells assessed as change in liver weight at 12.5 mg/kg, ip administered every 2 days in presence of 50 mg/kg JQ1. The data set is classed as organism-based. The following applies: in vivo, 48 h. The method in brief:
as §3

Data set [20] deals with MCF7. As to the kind of experiment: Antiproliferative activity against human MCF7 cells at 10 uM incubated for 1 week in presence of tamoxifen by CellTiter 96 Aqueous One Solution based assay. It counts as functional, cell-based. The following applies: time 1.0 weeks. A digest of the protocol:
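Tamoxifen-resistant MCF7 or T47D cells treated with peptide (10 μM) or tamoxifen (3 μM), alone or combined. Viability read by MTS reagent, 1 h at 37 °C, A490.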

The test system of data set [21] is MDA-MB-231. Briefly: Inhibition of cell migration in human MDA-MB-231 cells at 10 uM incubated for 12 hrs in presence of 5 uM JQ1 by inverted microscopic assay. It counts as functional, cell-based. A digest of the protocol: as §2
Data set [22] deals with MCF7. Briefly: Inhibition of colony formation in human MCF7 cells at 10 uM incubated for 2 weeks by crystal violet staining based assay. It counts as functional, cell-based. A digest of the protocol: as §1
Data set [23] relates to MCF7. Briefly: Inhibition of colony formation in human MCF7 cells at 10 uM incubated for 2 weeks in presence of 5 uM JQ1 by crystal violet staining based assay. It counts as functional, cell-based. The method in brief:
as §1

Data set [24] can be described thus: Toxicity in BALB/c mouse xenografted with human MCF7 cells assessed as change in body weight at 2.5 mg/kg, ip administered every 2 days in presence of 12.5 mg/kg fulvestrant. The data set is classed as organism-based. The following applies: in vivo, 48 h.

Activity calls are given as the source filed them. The calls are words filed in the database; no cut-off is given here. Square brackets hold non-standard residues; d marks the D form. Peptide text beside a SMILES is read from it. Hyp = O=C(O)[C@@H]1C[C@@H](O)CN1; Ahx = NCCCCCC(=O)O

As for `CC[C@H](C)[C@H](NC(=O)[C@H](Cc1ccc(O)cc1)NC(=O)[C@@H]1C[C@@H](O)CN1C(=O)[C@H](C)NC(=O)[C@@H](NC(=O)CCCCCNC(=O)[C@H](CCC(=O)O)NC(=O)CNC(=O)[C@H](CS)NC(=O)[C@H](CCCCN)NC(=O)[C@H](Cc1ccccc1)NC(=O)[C@H](CCCCN)NC(=O)[C@H](CCC(N)=O)NC(=O)[C@H](CC(N)=O)NC(=O)[C@H](CCCNC(=N)N)NC(=O)[C@H](CCCNC(=N)N)NC(=O)[C@H](CCCNC(=N)N)NC(=O)[C@H](CCCNC(=N)N)NC(=O)[C@H](CCC(N)=O)NC(=O)[C@H](CCCNC(=N)N)NC(=O)[C@H](CCCNC(=N)N)NC(=O)[C@H](CCCCN)NC(=O)[C@H](CCCCN)NC(=O)[C@H](CCCNC(=N)N)NC(=O)CNC(=O)[C@@H](N)Cc1ccc(O)cc1)[C@@H](C)CC)C(=O)O` (H-YGRKKRRQRRRRNQKFKCGE[Ahx]IA[Hyp]YI-OH), the inhibition entry in the data set with T47D [1], in the data set with MDA-MB-231 [2], in the data set on T47D [9], in the data set with MDA-MB-231 [15], in the data set on MCF7 [17] and in the data set on MDA-MB-231 [21] was “Active” throughout. For the same molecule, the inhibition result with MCF7 [22] and in the data set with MCF7 [23] was “Active” throughout. For the same molecule, the Activity result in [3], in data set [5], in data set [7], in data set [10], in data set [12] and in data set [19] was “Non-Toxic” in each case. Further, in [24], the Activity entry is on record as “Non-Toxic”. In addition, the outcome with Mus musculus [4] and in the data set with Mus musculus [14] was inactive. Besides, the result with MDA-MB-231 [6], in the data set on MDA-MB-231 [13], in the data set on Mus musculus [16] and with MCF7 [20] was Active. The entries for the “fold change (FC)” value in data set [8], in data set [11] and in data set [18] were 0.09, 0.53 and 0.55, respectively.

In the case of H-YGRKKRRQRRRRNQKFKCGE-OH, the inhibition result in the data set with T47D [1], with MDA-MB-231 [2], in the data set on T47D [9], in the data set on MDA-MB-231 [15], in the data set with MCF7 [17] and in the data set on MDA-MB-231 [21] was “Active” in each case. In addition, the inhibition entry in the data set on MCF7 [22] and in the data set with MCF7 [23] was “Active” throughout. Further, the Activity result in data set [3], in data set [5], in [7], in [10], in [12] and in [19] was “Non-Toxic” in each case. Further, the Activity entry in [24] is on record as “Non-Toxic”. Also, the result in the data set with Mus musculus [4] and in the data set with Mus musculus [14] was inactive. In addition, the result in the data set on MDA-MB-231 [6], with MDA-MB-231 [13], with Mus musculus [16] and in the data set on MCF7 [20] was Active. Besides, the “fold change (FC)” value was 0.11 in [8], 0.45 in [11] and 1.06 in data set [18].

Source of the values: ChEMBL document CHEMBL5543129, “Peptide Inhibitor Targeting the Extraterminal Domain in BRD4 Potently Suppresses Breast Cancer Both In Vitro and In Vivo” (J Med Chem, 2024).
